From ChEMBL document CHEMBL1155717, “Monoterpene glycosides and triterpene acids from Eriobotrya deflexa” (J Nat Prod, 2001) come the findings set out here.

The structures appear in SMILES notation. Active and inactive are the calls of the source. No cut-off for these calls is given here.

Assay [1] in a line: Antiinflammatory activity in human PMNC assessed as inhibition of proliferation. The class given is functional. Put shortly:
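In vitro antiproliferation assay on human mononuclear cells (T lymphocytes, B lymphocytes and macrophages) isolated from peripheral blood. Compounds were tested at up to 100 µM, and activity was expressed as IC50.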

The species entered for assay [2] is Homo sapiens. In words: Antiinflammatory activity in human PMNC assessed as inhibition of proliferation upto 10 uM. The class given is functional.

As a reminder, the IC50 is the midpoint of a concentration-inhibition curve. Turning to `C[C@@H]1CC[C@]2(C(=O)O)CC[C@]3(C)C(=CC[C@@H]4[C@@]5(C)CC(=O)[C@H](O)C(C)(C)[C@@H]5CC[C@]43C)[C@@H]2[C@]1(C)O`, the IC50 in assay [1] was found to be 38.1 µM.
For the molecule `C[C@@H]1CC[C@]2(C(=O)O)CC[C@]3(C)C(=CC[C@@H]4[C@@]5(C)[C@H](O)C(=O)[C@H](O)C(C)(C)[C@@H]5CC[C@]43C)[C@@H]2[C@]1(C)O`, the IC50 in assay [1] came out at 32.5 µM.
Same read-out and setting: to `C[C@@H]1CC[C@]2(C(=O)O)CC[C@]3(C)C(=CC[C@@H]4[C@@]5(C)C[C@@H](O)[C@@H](O)C(C)(C)[C@@H]5CC[C@]43C)[C@@H]2[C@]1(C)O` [EUSCAPHIC ACID] belongs 28.8 µM.
Regarding `C=C[C@](C)(CCC=C(C)C)O[C@@H]1O[C@H](CO[C@@H]2O[C@@H](C)[C@H](OC(=O)/C=C/c3ccc(O)cc3)[C@@H](O[C@@H]3O[C@@H](C)[C@H](O)[C@@H](O)[C@H]3O)[C@H]2O)[C@@H](O)[C@H](O)[C@H]1O`, in assay [2], the result was inactive.
Same read-out and setting: under `C=C[C@](C)(CCC=C(C)C)O[C@@H]1O[C@H](CO[C@@H]2O[C@@H](C)[C@H](OC(=O)/C=C\c3ccc(O)cc3)[C@@H](O[C@@H]3O[C@@H](C)[C@H](O)[C@@H](O)[C@H]3O)[C@H]2O)[C@@H](O)[C@H](O)[C@H]1O` stands “inactive”.
As for `C[C@@H]1CC[C@]2(C(=O)O)CC[C@]3(C)C(=CC[C@@H]4[C@@]5(C)C[C@@H](O)C(=O)C(C)(C)[C@@H]5CC[C@]43C)[C@@H]2[C@]1(C)O`, in assay [1], the IC50 was 40 µM.
On the same count and under the same terms, under `C[C@@H]1CC[C@]2(C(=O)O)CC[C@]3(C)C(=CC[C@@H]4[C@@]5(C)[C@H](O)[C@@H](O)C(=O)C(C)(C)[C@@H]5CC[C@]43C)[C@@H]2[C@]1(C)O` stands 26.9 µM.
